This is an account of results in the RNAGym collection of RNA variant scans (doi:10.1101/gad.245936.114).

This sample holds only a part of the variants without activity. Some results are limits rather than exact numbers.

B1: tRNA (parent)
chain: CUCUCGGUAGCCAAGUUGGUUUAAGGCGCAAGACUUUAAUUUAUCACUACGAAAUCUUGAGAUCGGGCGUUCGACUCGCCCCCGGGAGAUUUUUUCCUCGAGCAA

In the data set the parent is B1. Put plainly: nonsense suppression (GFP-seq) (ratio to wild type); higher = more function; SUP4oc tRNA, yeast GFP reporter sort-seq. The essentials: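 Nonsense suppression (GFPSEQ) is the median GFP/RFP ratio of each sorting bin, weighted by the variant's estimated share of cells in that bin and expressed relative to the unmutated parent tRNA. Yeast strains carried genome-integrated variants of an ochre-suppressor tRNA from a library with ~3% random mutations, plus a galactose-driven GFP ochre reporter and RFP, and were grown in raffinose/galactose medium containing 80 mg/L adenine. Cells were sorted into GFP/RFP bins, each bin was Illumina-sequenced (phred ≥30), and variants were kept only with ≥100 reads and ≥30 cells.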
CUCUCGGUAGCCAAGUUGGUUUAAGGCGCAGGACUUUAAUUUAUCACUACGAAAUCUUGAGAUCGGGCGUUCGAUUCGCCCCCGGGAGAUUUUUUCCUCGAGCAA [A31G C75U]: the nonsense suppression was 1.05. Turning to CUCUCGGUAGCCAAGUUGGUUUAAGGCGCUAGACUUUAAUUUAUCACUACGAAAUCUAGAGAUCGGGCGUUCGACUCGCCCCCGGGAGAUUUUUUCCUCGAGCAA [A30U U58A], the nonsense suppression was 0.89. Under CUCUCGGUAGCCAAGUUGGUUUAAGGCGCACGACUUUAAUUUAUCACUACGAAAUCUUGAGAUCGGGCGUUCGACGCGCCCCCGGGAGAUUUUUUCCUCGAGCAA [A31C U76G] stands no more than 0.026. In the case of CUCUCGGUAGCCAAGUUGGUUUAAGGCGCACGACUUUAAUUUAUCACUACGAAAUCUUGUGAUCGGGCGUUCGAAUCGCCCCCGGGAGAUUUUUUCCUCGAGCAA [A31C A60U C75A] it was 1.23; in that of CUCUCGGUAGCCAAGUUGGUUUAAGGCGCACGACUUUAAUUUAUCACUACGAAAUCUUCAGAUCGGGCGUUCGACUCGCCCCCGGGAGAUUUUUUCCUCGAGCAA [A31C G59C], no more than 0.026; in that of CUCUCGGUAGCCAAGUUGGUUUAAGGCGCACGACUUUAAUUUAUCACUACGAAAUCUUGAAAUCGGGCGUUCGAGUCGCCCCCGGGAGAUUUUUUCCUCGAGCAA [A31C G61A C75G], no more than 0.026. For CUCUCGGUAGCCAAGUUGGUUUAAGGCGCAGGACUUUAAUUUAUCACUACGAAAUCUUGAGAUCGGGCGUUCAACUCGCCCCCGGGAGAUUUUUUCCUCGAGCAA [A31G G73A], the nonsense suppression was found to be 0.366. In the case of CUCUCGGUAGCCAAGUUGGUUUAAGGCGCUAGACUUUAAUUUAUCACUACGAAAUCUUGAGAUCGGGCGUUCGACUCGCCCCCUGGAGAUUUUUUCCUCGAGCAA [A30U G84U] it was 0.423.

On to CUCUCGGUAGCCAAGUUGGUUUAAGGCGCUAGACUUUAAUUUAUCACUACGAAACCUUGAGAUCGGGCGUUCGACUCGCCCCCGGGCGUUUUUUUCCUCGAGCAA [A30U U55C A87C A89U], for which the nonsense suppression was found to be 0.0456. In the case of CUCUCGGUAGCCAAGUUGGUUUAAGGCGCAGGAUUUUAAUUUAUCACUACGAAAUCUUGAGAUCGGGCGUUCGACUCGCCCCCGGGAGAUUUUUUCCUCGAGCAA [A31G C34U] it was no more than 0.026. In the case of CUCUCGGUAGCCAAGUUGGUUUAAGGCGCUAGACGUUAAUUUAUCACUACGAAAUCUUGAGAUCUGGCGUUCGACUCGCCCCCGGGAGAUUUUUUCCUCGAGCAA [A30U U35G G65U] it was no more than 0.026; in that of CUCUCGGUAGCCAAGUUGGUUUAAGGCGCACGACUUUAAUUUAUCACUACGAAAUCAUGAGAUCGGGCGUUCGACUCGCCCCCGGGAGAUUUUUUCCUCGAGCAA [A31C U57A], 0.219. Under CUCUCGGUAGCCAAGUUGGUUUAAGGCGCAGGACUUUAAUUUAUCACUACGAAAUCUUGAGAUCGGGCGUUCGACUCGCCCCCGGGAGAUUUUUUCCUCGAGCAA [A31G] stands 1.08. For CUCUCGGUAGCCAAGUUGGUUUAAGGCGCAGGACUUUAAUUUAUCACUACGAAAUCUUGAGAUCGGGCGUUCGACUCGCCCCCGGGGGAUUUUUUCCUCGAGCAA [A31G A87G], the nonsense suppression stood at 0.762.

With CUCUCGGUAGCCAAGUUGGUUUAAGGCGCACGACUUUAAUUUAUCACUACGAAAUCUUGAGGUCGGGCGUUCGACUCACCCCCGGGAGAUUUUUUCCUCGAGCAA [A31C A62G G78A], the nonsense suppression was no more than 0.026.

On to CUCUCGGUAGCCAAGUUGGUUUAAGGCGCAGGACUUUAAUUUAUCACUACGAAAUCUUGAGAUCGGGCGUUCGUCUCGCCCCCGGGAGAUUUUUUCCUCGAGCAA [A31G A74U], for which the nonsense suppression came to 0.029. For the variant CUCUCGGUAGCCAAGUUGGUUUAAGGCGCACGACUUUAAUUUAUCACUACGAAAUGUUGAGAUCGGGCGUUCGACUCGCCCCCGGGAGAUUUUUUCCUCGAGCAA [A31C C56G], the nonsense suppression is no more than 0.026. Under CUCUCGGUAGCCAAGUUGGUUUAAGGCGCACGACUUUAAUUUAUCACUACGAAAUCUUGAGAUCGGGCGUUCGACUCGCCCCCUGGAGAUUUUUUCCUCGAGCAA [A31C G84U] stands no more than 0.026; under CUCUCGGUAGCCAAGUUGGUUUAAGGCGCAGGACUUUAAUUUAUCACUACGAAAUCUUGAGAUCGGGCGUUCGACUAGCCCCCGGGAGAUUUUUUCCUCGAGCAA [A31G C77A], no more than 0.026; under CUCUCGGUAGCCAAGUUGGUUUAAGGCGCUAGACUUUAAUUUAUCACUACGAAAUCUUGAGAUCGGGCGUUCGACUCGCCCCCGAGAGAUUUUUUCCUCGAGCAA [A30U G85A], 0.52. Under CUCUCGGUAGCCAAGUUGGUUUAAGGCGCUAGACUUUAAUUUAUCACUACGAAAUCUUGAGAUCGGGCGUUCGACUCGCCCCCGUGAGAUUUUUUCCUCGAGCAA [A30U G85U] stands 0.0315; under CUCUCGGUAGCCAAGUUGGUUUAAGGCGCAGGACUUUAAUUUAUCACUACGAAAUCUUGAAAUCGGGCGUUCGACUCGCCCCCGGGAGAUUUUUUCCUCGAGCAA [A31G G61A], 0.8. Under CUCUCGGUAGCCAAGUUGGUUUAAGGCGCAGGACUUUAAUUUAUCACUACGAAAUCUUGACAUCGGGCGUUCGACUCGCCCCCGGGAGAUUUUUUCCUCGAGCAA [A31G G61C] stands 0.275; under CUCUCGGUAGCCAAGUUGGUUUAAGGCGCUAGACUUUAAUUUAUCACUACGAAAUCUUGAGAUCGGACGUUCUGCUCGCCACCGGGAGAUUUUUUCCUCGAGCAA [A30U G67A G73U A74G C81A], no more than 0.026. Turning to CUCUCGGUAGCCAAGUUGGUUUAAGGCGCAGGGCUUUAAUUUAUCACUACGAAACCUUGAAAUCGGGCGUUCGACUCGCCCCCGGGAGAUUUUUUCCUCGAGCAA [A31G A33G U55C G61A], the nonsense suppression came to 0.727. In the case of CUCUCGGUAGCCAAGUUGGUUUAAGGCGCAGGAGUUUAAUUUAUCACUACGAAAUCUUGAGAUCGGGCGUUCGACGCGCCCCCGGGAGAUUUUUUCCUCGAGCAA [A31G C34G U76G] it was no more than 0.026; in that of CUCUCGGUAGCCAAGUUGGUUUAAGGCGCUAUACUUUAAUUUAUCACUACGAAAUAUGGAGAUCGGGCGUUCGACUCGCCCCCGGGAGAUUUUUUCCUCGAGCAA [A30U G32U C56A U58G], 1.11.
